Legend:
Adenosine receptor A2a = Adenosine receptor A2a (Cavia porcellus, UniProt P46616); assay: Compound was evaluated for its ability to antagonise cyclic [3H]AMP accumulation in [3H]adenine-labeled guinea pig cerebral cortical slices.; type: functional
Adenosine receptor A1 = target: T1, Adenosine receptor A1 (Rattus norvegicus, UniProt P25099); assay: Ability to inhibit binding of 1 nM [3H]cyclohexyladenosine to adenosine A1 receptor in rat cerebral cortical membranes; type: cell membranes, Membrane
T1 sequence (P25099 whole entry): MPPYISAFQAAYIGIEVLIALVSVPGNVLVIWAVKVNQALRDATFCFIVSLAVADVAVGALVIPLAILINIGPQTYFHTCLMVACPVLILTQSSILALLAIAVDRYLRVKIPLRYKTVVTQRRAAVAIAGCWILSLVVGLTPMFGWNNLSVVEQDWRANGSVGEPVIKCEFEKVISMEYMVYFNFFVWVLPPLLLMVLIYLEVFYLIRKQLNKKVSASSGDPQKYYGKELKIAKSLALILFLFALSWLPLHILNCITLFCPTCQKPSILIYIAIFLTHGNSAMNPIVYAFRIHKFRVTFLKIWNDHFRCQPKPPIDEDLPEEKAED
How it was run: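 Displacement of 1 nM N6-[3H]cyclohexyladenosine from A1 sites in rat cerebral cortical membranes by a range of xanthine concentrations. Each point was run in triplicate in at least two separate experiments. IC50 was determined and converted to Ki. Values are mean ± SEM of two to five determinations.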

Cavia porcellus = species on record: Cavia porcellus; assay: Selectivity was expressed as the ratio is Ki of adenosine A1 receptor to that of adenosine A2 receptor
[1] = target: Adenosine receptor A1 (Rattus norvegicus) (UniProt P25099); assay: Inactive Selectivity was expressed as the ratio is Ki of A1-[…]

Sequence of Adenosine receptor A2a (P46616 whole entry): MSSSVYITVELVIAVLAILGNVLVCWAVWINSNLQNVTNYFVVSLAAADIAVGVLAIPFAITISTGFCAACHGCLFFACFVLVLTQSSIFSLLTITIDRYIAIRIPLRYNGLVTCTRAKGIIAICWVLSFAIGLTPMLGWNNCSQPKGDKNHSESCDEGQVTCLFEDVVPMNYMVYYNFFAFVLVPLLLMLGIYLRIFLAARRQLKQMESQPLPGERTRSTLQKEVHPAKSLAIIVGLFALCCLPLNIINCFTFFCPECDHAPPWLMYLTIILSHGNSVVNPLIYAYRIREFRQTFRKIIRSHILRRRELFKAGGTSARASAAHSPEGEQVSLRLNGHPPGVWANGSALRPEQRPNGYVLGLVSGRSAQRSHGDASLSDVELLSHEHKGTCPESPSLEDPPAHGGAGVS

Row | Structure (SMILES) | Ki (Adenosine receptor A2a) [µM] | Ki (Adenosine receptor A1) [µM] | Selectivity ratio (Cavia porcellus) | Selectivity ratio [1]
1 | CC(C)Cn1c(=O)n(C)c(=O)c2nc[nH]c21 | – | – | 0.9 | –
2 | C#CCn1cnc2c1c(=O)n(CCC)c(=O)n2CCC | 0.4 | 0.6 | 1.5 | –
3 | Cn1c(=O)n(CCO)c(=O)c2[nH]cnc21 | 50 | 85 | 1.7 | –
4 | CCCn1c(=O)c2nc[nH]c2n(CCC)c1=O | – | – | 0.3 | –
5 | C=CCn1c(=O)c2nc[nH]c2n(CC=C)c1=O | – | 10 | 2 | –
6 | O=c1c2[nH]cnc2n(Cc2ccccc2)c(=O)n1Cc1ccccc1 | 14 | 2 | 0.14 | –
7 | Cn1c(=O)c2nc[nH]c2n(CCO)c1=O | 80 | 60 | 0.8 | –
8 | CC(C)Cn1c(=O)c2nc[nH]c2n(CC(C)C)c1=O | – | 0.5 | 0.3 | –
9 | CCCn1c(=O)c2c(ncn2C)n(CCC)c1=O | 1.2 | 7 | 5.8 | –
10 | CCCn1c(=O)c2c(ncn2CCC)n(CCC)c1=O | 1.4 | 2.6 | 1.9 | –
11 | C#CCn1c(=O)c2c(ncn2C)n(C)c1=O | 6 | – | 7.5 | –
12 | Cn1c(=O)c2c(ncn2CCCl)n(C)c1=O [7-CHLOROETHYLTHEOPHYLLINE] | 4.5 | 8 | 1.8 | –
13 | CC(C)n1c(=O)n(C)c(=O)c2[nH]cnc21 | 6 | 12 | 2 | –
14 | CCn1c(=O)c2nc[nH]c2n(CC)c1=O | 3 | 3.3 | 1.1 | –
15 | C=CCn1cnc2c1c(=O)n(CCC)c(=O)n2CCC | 0.7 | 1.9 | 2.7 | –
16 | C=CCn1c(=O)c2c(ncn2C)n(CC=C)c1=O | 4 | 18 | 4.5 | –
17 | C=CCn1c(=O)c2c(ncn2C)n(C)c1=O | 6.5 | 47 | 7.2 | –
18 | CCn1c(=O)c2nc[nH]c2n(C)c1=O | 5 | 15 | 3 | –

Further lines, results first:

Row | Ki (Adenosine receptor A2a) [µM] | Ki (Adenosine receptor A1) [µM] | Selectivity ratio (Cavia porcellus) | Selectivity ratio [1] | Structure (SMILES)
19 | 5 | 38 | 9.5 | – | CCCn1c(=O)c2c(ncn2C)n(C)c1=O
20 | 9 | 24 | 2.7 | – | CCCn1c(=O)n(C)c(=O)c2c1ncn2C
21 | 14 | 6 | 0.4 | – | Cn1c(=O)c2c(ncn2Cc2ccccc2)n(C)c1=O
22 | 135 | 105 | 0.8 | – | Cn1c(=O)c2c(ncn2CCO)n(C)c1=O [ETOFYLLINE]
23 | 1.5 | 1 | 0.7 | – | CCCn1c(=O)c2c(ncn2Cc2ccccc2)n(CCC)c1=O
24 | 4.1 | 12 | 2.9 | – | C#CCn1cnc2c1c(=O)n(C)c(=O)n2C
25 | 11 | 13 | 1.2 | – | CCCn1cnc2c1c(=O)n(C)c(=O)n2CC(C)C
26 | 2.8 | 3.1 | 1.1 | – | C#CCn1cnc2c1c(=O)n(C)c(=O)n2CC(C)C
27 | 11 | 9 | 0.8 | – | CC(C)Cn1c(=O)n(C)c(=O)c2c1ncn2Cc1ccccc1
28 | 11 | 21 | – | 1.9 | CCCn1cnc2c1c(=O)n(C)c(=O)n2C
29 | 8.5 | 13 | 1.5 | – | C=CCn1cnc2c1c(=O)n(C)c(=O)n2CC(C)C
30 | 7 | 19 | 2.7 | – | CC(C)Cn1c(=O)n(C)c(=O)c2c1ncn2C
31 | 10 | 33 | 3.3 | – | C=CCn1cnc2c1c(=O)n(C)c(=O)n2C
32 | 68 | 40 | 0.6 | – | CC(=O)OCCn1cnc2c1c(=O)n(C)c(=O)n2C
